# Measurements reported in ChEMBL document CHEMBL1139875, “Discovery of 4-aminobutyric acid derivatives possessing anticonvulsant and antinociceptive activities: a hybrid pharmacophore approach” (2007).
# Calls of active or inactive are those of the source. No cut-off for these calls is given here.
# Legend:
# Mus musculus [1] = assay: Anticonvulsant activity in Swiss Albino mouse at 300 mg/kg, ip after 0.5 hr by MES test; format: functional, organism-based; parameters: dose 300 mg/kg
# How it was run: (§1)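 Mice (Swiss, 20-25 g) given i.p. doses of 30, 100 and 300 mg/kg under ADD program protocols, three per group, examined at 0.5 and 4 h in MES, scPTZ, scSTY or scPIC seizure tests. Value is the minimum dose protecting half or more of the mice.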
# Mus musculus [2] = assay: Anticonvulsant activity in Swiss Albino mouse at 300 mg/kg, ip after 4 hrs by MES test; format: functional, organism-based; parameters: dose 300 mg/kg; how it was run: as §1
# Mus musculus [3] = assay: Anticonvulsant activity in Swiss Albino mouse at 300 mg/kg, ip after 0.5 hr by scPTZ test; format: functional, organism-based; parameters: dose 300 mg/kg; how it was run: as §1
# Mus musculus [4] = assay: Anticonvulsant activity in Swiss Albino mouse at 100 mg/kg, ip after 0.5 hr by scSTY test; format: functional, organism-based; parameters: dose 100 mg/kg; how it was run: as §1
# Mus musculus [5] = assay: Anticonvulsant activity in Swiss Albino mouse at 300 mg/kg, ip after 4 hrs by scSTY test; format: functional, organism-based; parameters: dose 300 mg/kg; how it was run: as §1
# Mus musculus [6] = assay: Anticonvulsant activity in Swiss Albino mouse at 300 mg/kg, ip after 0.5 hr by scPIC test; format: functional, organism-based; parameters: dose 300 mg/kg; how it was run: as §1
# Mus musculus [7] = assay: Anticonvulsant activity in Swiss Albino mouse at 300 mg/kg, ip after 4 hrs by scPIC test; format: functional, organism-based; parameters: dose 300 mg/kg; how it was run: as §1
# Mus musculus [8] = assay: Neurotoxicity in Swiss Albino mouse at 300 mg/kg, ip after 0.5 hr by rotarod test; format: functional, organism-based; parameters: dose 300 mg/kg
# How it was run: (§2)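 Swiss mice (20-25 g) are trained on an accelerating rotorod (10 rpm, 3.2 cm rod), then injected i.p. at 30, 100 or 300 mg/kg, with three per group. Neurotoxicity means failure to keep equilibrium for at least 1 min in each of three trials, checked at 0.5 and 4 h. The value reported is the minimum dose affecting half or more of the mice.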
# Mus musculus [9] = assay: Neurotoxicity in Swiss Albino mouse at 300 mg/kg, ip after 4 hrs by rotarod test; format: functional, organism-based; parameters: dose 300 mg/kg; how it was run: as §2
# Mus musculus [10] = assay: Analgesic activity in Swiss Albino mouse assessed as number of acetic acid-induced writhing per 30 min after 100 mg/kg, ip; format: functional; conditions: route intraperitoneal
# How it was run: (§3)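 Mice in groups of six dosed i.p. at 100 mg/kg, controls receiving 30% v/v PEG 400 in water. Writhing induced by i.p. 0.1 mL of 3% v/v acetic acid 1 h after drug. Writhes (abdominal stretch with at least one hind limb extended) counted over 30 min; % inhibition calculated. Mean ± SEM, Student's t test.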
# Mus musculus [11] = assay: Analgesic activity in Swiss Albino mouse assessed as inhibition of acetic acid-induced writhing responses at 100 mg/kg, ip; format: functional; conditions: route intraperitoneal; how it was run: as §3
# Rattus norvegicus [12] = assay: Effect on spontaneous pain in Sprague-Dawley rat CCI model assessed as duration of paw withdrawal at 100 mg/kg, ip after 0.5 hr; format: functional; conditions: route intraperitoneal
# How it was run: (§4)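 CCI rats (n = 4) dosed 100 mg/kg i.p. (vehicle 30% v/v PEG 400 in water). After 10 min acclimatization in a cage 5 cm above ground, cumulative time the ipsilateral paw was held off the floor over 5 min recorded, excluding locomotion lifts. Mean ± SEM; ANOVA/Bonferroni versus predrug.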
# Rattus norvegicus [13] = assay: Effect on spontaneous pain in Sprague-Dawley rat CCI model assessed as duration of paw withdrawal at 100 mg/kg, ip after 1 hr; format: functional; conditions: route intraperitoneal; how it was run: as §4
# Rattus norvegicus [14] = assay: Effect on spontaneous pain in Sprague-Dawley rat CCI model assessed as duration of paw withdrawal at 100 mg/kg, ip after 1.5 hrs; format: functional; conditions: route intraperitoneal
# How it was run: (§5)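 Unilateral CCI of sciatic nerve (Bennett and Xie) in Sprague-Dawley rats under i.p. pentobarbital sodium (65 mg/kg). Spontaneous pain is scored over 5 min after 10 min acclimatization, as cumulative time the ipsilateral paw is held off the floor. Paw lifts from locomotion or repositioning are excluded. Drug is given at 100 mg/kg i.p. with 30% v/v PEG 400 vehicle. Mean ± SEM, n = 4, compared with predrug by ANOVA/Bonferroni.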
# Rattus norvegicus [15] = assay: Effect on spontaneous pain in Sprague-Dawley rat CCI model assessed as duration of paw withdrawal at 100 mg/kg, ip after 2 hrs; format: functional; conditions: route intraperitoneal; how it was run: as §5
# Rattus norvegicus [16] = assay: Anti-dynamic allodynia effect in Sprague-Dawley rat SNL model assessed as latency to paw withdrawal 100 mg/kg, ip after 0.5 hr; format: functional; conditions: route intraperitoneal
# How it was run: (§6)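 Left L5 spinal nerve ligation rats, tested preoperatively and 9 days postoperatively, then given 100 mg/kg i.p. (vehicle 30% v/v PEG 400 in water). After 10 min acclimatization, plantar surface of affected paw stroked mildly with a cotton-bud; paw lift response recorded. n = 4; retested 0.5-2.5 h post-dose.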
# Rattus norvegicus [17] = assay: Anti-dynamic allodynia effect in Sprague-Dawley rat SNL model assessed as latency to paw withdrawal 100 mg/kg, ip after 1 hr; format: functional; conditions: route intraperitoneal; how it was run: as §6
# Rattus norvegicus [18] = assay: Anti-dynamic allodynia effect in Sprague-Dawley rat SNL model assessed as latency to paw withdrawal 100 mg/kg, ip after 1.5 hrs; format: functional; conditions: route intraperitoneal; how it was run: as §6
# Rattus norvegicus [19] = assay: Anti-dynamic allodynia effect in Sprague-Dawley rat SNL model assessed as latency to paw withdrawal 100 mg/kg, ip after 2 hrs; format: functional; conditions: route intraperitoneal; how it was run: as §6
# Rattus norvegicus [20] = assay: Anti-dynamic allodynia effect in Sprague-Dawley rat SNL model assessed as latency to paw withdrawal 100 mg/kg, ip after 2.5 hrs; format: functional; conditions: route intraperitoneal; how it was run: as §6
# Rattus norvegicus [21] = assay: Anti-cold allodynia effect in Sprague-Dawley rat SNL model assessed as duration of paw withdrawal 100 mg/kg, ip after 0.5 hr; format: functional; conditions: route intraperitoneal
# How it was run: (§7)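 Left L5 spinal nerve ligation under pentobarbital (65 mg/kg i.p.). Allodynic rats dosed i.p. 100 mg/kg, vehicle 30% v/v PEG 400 in water. Acetone (100-200 µL) misted onto midplantar affected paw after 10 min acclimatization; paw withdrawal duration, mean of three samples at least 3 min apart; n = 4 rats.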
# Rattus norvegicus [22] = assay: Anti-cold allodynia effect in Sprague-Dawley rat SNL model assessed as duration of paw withdrawal 100 mg/kg, ip after 1 hrs; format: functional; conditions: route intraperitoneal; how it was run: as §7
# Rattus norvegicus [23] = assay: Anti-cold allodynia effect in Sprague-Dawley rat SNL model assessed as duration of paw withdrawal 100 mg/kg, ip after 1.5 hrs; format: functional; conditions: route intraperitoneal; how it was run: as §7
# Rattus norvegicus [24] = assay: Anti-cold allodynia effect in Sprague-Dawley rat SNL model assessed as duration of paw withdrawal 100 mg/kg, ip after 2 hrs; format: functional; conditions: route intraperitoneal; how it was run: as §7
# Rattus norvegicus [25] = assay: Anti-cold allodynia effect in Sprague-Dawley rat SNL model assessed as duration of paw withdrawal 100 mg/kg, ip after 2.5 hrs; format: functional; conditions: route intraperitoneal; how it was run: as §7
# Rattus norvegicus [26] = assay: Effect on spontaneous pain in Sprague-Dawley rat CCI model assessed as duration of paw withdrawal at 100 mg/kg, ip after 2.5 hrs; format: functional; conditions: route intraperitoneal; how it was run: as §5
# Rattus norvegicus [27] = assay: Antihyperalgesic effects in Sprague-Dawley rat SNL model assessed as duration of paw withdrawal at 100 mg/kg, ip after 0.5 hr, ip; format: functional; conditions: route intraperitoneal
# How it was run: (§8)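 L5 SNL rats (n = 4), dosed 100 mg/kg i.p. (vehicle 30% v/v PEG 400 in water). Pin-prick to midplantar ipsilateral left hindpaw; withdrawal duration, mean of three responses; ≥2 s defined abnormal. Mean ± SEM; one-way ANOVA with Bonferroni versus predrug.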
# Rattus norvegicus [28] = assay: Antihyperalgesic effects in Sprague-Dawley rat SNL model assessed as duration of paw withdrawal at 100 mg/kg, ip after 1 hr, ip; format: functional; conditions: route intraperitoneal; how it was run: as §8
# Rattus norvegicus [29] = assay: Antihyperalgesic effects in Sprague-Dawley rat SNL model assessed as duration of paw withdrawal at 100 mg/kg, ip after 1.5 hrs, ip; format: functional; conditions: route intraperitoneal; how it was run: as §8
# Rattus norvegicus [30] = assay: Antihyperalgesic effects in Sprague-Dawley rat SNL model assessed as duration of paw withdrawal at 100 mg/kg, ip after 2 hrs, ip; format: functional; conditions: route intraperitoneal; how it was run: as §8
# Rattus norvegicus [31] = assay: Antihyperalgesic effects in Sprague-Dawley rat SNL model assessed as duration of paw withdrawal at 100 mg/kg, ip after 2.5 hrs, ip; format: functional; conditions: route intraperitoneal; how it was run: as §8
# Rattus norvegicus [32] = species: Rattus norvegicus; assay: Anti-dynamic allodynic effect in Sprague-Dawley rat CCI model assessed as latency to paw withdrawal after 0.5 hr; format: functional
# How it was run: (§9)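 Rats with sciatic nerve chronic constriction injury (pentobarbital 65 mg/kg i.p. anaesthesia), baseline and day 9 testing, then drug per randomization table. After 10 min acclimatization, affected plantar surface stroked mildly with a cotton-bud; paw lift recorded. n = 4; retested 0.5-2.5 h post-dose.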
# Rattus norvegicus [33] = species: Rattus norvegicus; assay: Anti-dynamic allodynic effect in Sprague-Dawley rat CCI model assessed as latency to paw withdrawal after 1 hr; format: functional; how it was run: as §9
# Rattus norvegicus [34] = species: Rattus norvegicus; assay: Anti-dynamic allodynic effect in Sprague-Dawley rat CCI model assessed as latency to paw withdrawal after 1.5 hr; format: functional; how it was run: as §9
# Rattus norvegicus [35] = species: Rattus norvegicus; assay: Anti-dynamic allodynic effect in Sprague-Dawley rat CCI model assessed as latency to paw withdrawal after 2 hr; format: functional; how it was run: as §9
# Rattus norvegicus [36] = species: Rattus norvegicus; assay: Anti-dynamic allodynic effect in Sprague-Dawley rat CCI model assessed as latency to paw withdrawal after 2.5 hr; format: functional; how it was run: as §9
smiles,measurement,setting,value
C/C(=N\NC(=O)NCCCC(=O)O)c1ccccc1,Activity,Mus musculus [1],inactive
same,Activity,Mus musculus [2],inactive
same,Activity,Mus musculus [3],inactive
same,Activity,Mus musculus [4],Active
same,Activity,Mus musculus [5],Active
same,Activity,Mus musculus [6],Active
same,Activity,Mus musculus [7],Active
same,Activity,Mus musculus [8],inactive
same,Activity,Mus musculus [9],inactive
same,Activity,Mus musculus [10],33.7
same,inhibition in vivo at 100 mg/kg,Mus musculus [11],82%
same,Activity,Rattus norvegicus [12],13.2 s
same,Activity,Rattus norvegicus [13],18.8 s
same,Activity,Rattus norvegicus [14],18.3 s
same,Activity,Rattus norvegicus [15],12.9 s
same,Activity,Rattus norvegicus [16],8.7 s
same,Activity,Rattus norvegicus [17],7.2 s
same,Activity,Rattus norvegicus [18],9.2 s
same,Activity,Rattus norvegicus [19],12.2 s
same,Activity,Rattus norvegicus [20],11.88 s
same,Activity,Rattus norvegicus [21],17.9 s
same,Activity,Rattus norvegicus [22],12.8 s
same,Activity,Rattus norvegicus [23],11.7 s
same,Activity,Rattus norvegicus [24],10.9 s
same,Activity,Rattus norvegicus [25],4.8 s
same,Activity,Rattus norvegicus [26],10.6 s
same,Activity,Rattus norvegicus [27],23.2 s
same,Activity,Rattus norvegicus [28],27.6 s
same,Activity,Rattus norvegicus [29],18.7 s
same,Activity,Rattus norvegicus [30],16.7 s
same,Activity,Rattus norvegicus [31],17.3 s
same,Activity,Rattus norvegicus [32],14.8 s
same,Activity,Rattus norvegicus [33],10.2 s
same,Activity,Rattus norvegicus [34],13.3 s
same,Activity,Rattus norvegicus [35],12.1 s
same,Activity,Rattus norvegicus [36],14.5 s
